Where two headings read alike, the source gives them in different places.
Assays:
Mia Paca-2 cells = assay: Seahorse XF glycolysis stress assay, glucose-induced ECAR; type: cell-based, human
In short: (§1)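 Seeded 48 h before in growth medium (1.5 × 10⁴ Panc03.27, MDA-MB-231, HPNE; 1.2 × 10⁴ Mia Paca-2; 2.0 × 10⁴ QGP1). MCT1/2 inhibitor 0.5 μM or DMSO added 4 h pre-assay. Medium: DMEM without NaHCO₃, 2 mM glutamine, 5 mM glucose, pH 7.4. Injected in order: 2 mM sodium pyruvate, 10 mM glucose, 2 μM oligomycin, 50 mM 2-DG. Glucose-induced/baseline ECAR ratio, normalized to Hoechst cell counts and 0 mM pyruvate; three experiments.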

Panc03.27 cells = assay: as above; type: cell-based, human
In short: as §1

MDA-MB-231 cells = assay: as above; type: cell-based, human
In short: as §1

QGP1 cells = assay: as above; type: cell-based, human
In short: as §1

HPNE cells = assay: as above; type: cell-based, human
In short: as §1

[1] = humans; 230 mM at 5 ml/s injection rate; cited from earlier work
[2] = mice; injection of 80 mM hyperpolarized solution; cited from earlier work
[3] = system: LDH in extracts from MDA-MB-231 cells; assay: LDH enzyme kinetics in cell extracts; type: biochemical, human; conditions: MDA-MB-231 cell extract
In short: (§2)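 Cells washed in ice-cold PBS, lysed in ice-cold LDH assay lysis buffer, protein measured by Coomassie. Extract mixed with Tris/NaCl/NADH buffer and Tris/NaCl/pyruvate (0–30 mM). Plate shaken 30 s, then A340 read five times at 30-s intervals; initial velocities from NADH oxidation. Enzyme-free and pyruvate-free controls run. Vmax, Vpeak, apparent Km and Ki from biphasic curve fits. Triplicate, three independent experiments; mean ± SE.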

[4] = system: LDH in extracts from HPNE cells; assay: LDH enzyme kinetics in cell extracts; type: biochemical, human; conditions: HPNE cell extract
In short: as §2

human recombinant LDHB = human recombinant LDHB (Homo sapiens, UniProt P07195); assay: LDH coupled-enzyme kinetic assay; type: biochemical
[5] = target: purified human recombinant LDHA (Homo sapiens, UniProt P00338); assay: LDH coupled-enzyme kinetic assay; type: biochemical
[6] = system: LDH in extracts from Mia Paca-2 cells; assay: LDH enzyme kinetics in cell extracts; type: biochemical, human; conditions: Mia Paca-2 cell extract
In short: as §2

[7] = system: LDH in extracts from Panc03.27 cells; assay: LDH enzyme kinetics in cell extracts; type: biochemical, human; conditions: Panc03.27 cell extract
In short: as §2

bovine heart LDH = bovine heart LDH (Bos taurus, UniProt Q5E9B1); assay: LDH coupled-enzyme kinetic assay; type: biochemical
[8] = system: LDH in extracts from QGP1 cells; assay: LDH enzyme kinetics in cell extracts; type: biochemical, human; conditions: QGP1 cell extract
In short: as §2

[9] = 0.5 μM AZD3965 pretreatment 4 h, 5 mM glucose, vs DMSO control
[10] = read-out: Ki (apparent, substrate inhibition)
[11] = 2 mM sodium pyruvate, medium with 5 mM glucose, DMSO control
[12] = LDH bovine heart, pyruvate 0–30 mM

bovine heart LDH, sequence (Q5E9B1 2-334): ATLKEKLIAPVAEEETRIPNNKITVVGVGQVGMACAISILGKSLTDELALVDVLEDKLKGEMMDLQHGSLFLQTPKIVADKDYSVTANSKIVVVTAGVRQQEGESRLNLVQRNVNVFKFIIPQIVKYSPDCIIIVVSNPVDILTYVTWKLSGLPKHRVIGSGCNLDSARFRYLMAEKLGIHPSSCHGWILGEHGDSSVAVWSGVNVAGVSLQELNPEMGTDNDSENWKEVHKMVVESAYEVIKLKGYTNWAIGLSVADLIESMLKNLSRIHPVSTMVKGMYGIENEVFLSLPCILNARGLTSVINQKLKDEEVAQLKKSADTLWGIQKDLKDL
human recombinant LDHB, sequence (P07195 whole entry): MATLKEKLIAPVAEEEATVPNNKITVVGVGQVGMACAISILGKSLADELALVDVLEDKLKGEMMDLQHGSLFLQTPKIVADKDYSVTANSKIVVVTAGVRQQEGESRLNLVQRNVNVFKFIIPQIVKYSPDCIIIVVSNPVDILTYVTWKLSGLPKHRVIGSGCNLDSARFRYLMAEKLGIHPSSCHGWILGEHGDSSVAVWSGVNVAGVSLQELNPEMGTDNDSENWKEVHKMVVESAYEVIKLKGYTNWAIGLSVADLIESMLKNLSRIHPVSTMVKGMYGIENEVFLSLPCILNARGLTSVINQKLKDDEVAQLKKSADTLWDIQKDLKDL

SMILES: Cc1[nH]nc(C(F)(F)F)c1Cc1sc2c(c1C(=O)N1C[C@](C)(O)CO1)c(=O)n(C)c(=O)n2C(C)C [AZD3965, reference compound]
- Effect on 2 mM pyruvate-induced inhibition of glucose-stimulated ECAR (Mia Paca-2 cells; [9]): blocked
- Effect on 2 mM pyruvate-induced inhibition of glucose-stimulated ECAR (Panc03.27 cells; [9]): blocked
- Effect on 2 mM pyruvate-induced inhibition of glucose-stimulated ECAR (MDA-MB-231 cells; [9]): no significant effects
- Effect on 2 mM pyruvate-induced inhibition of glucose-stimulated ECAR (QGP1 cells; [9]): blocked
- Effect on 2 mM pyruvate-induced inhibition of glucose-stimulated ECAR (HPNE cells; [9]): blocked

SMILES: CC(=O)[13C](=O)O [[1-^13C]pyruvate]
- Blood pyruvate concentration [1]: ≥ 2 mM
- Blood pyruvate concentration [2]: ~8 mM

SMILES: CC(=O)C(=O)O [pyruvate]
- Vmaz (maximal initial velocity from activation curve fit) [3]: 2.98 ± 0.17 ΔAbs/s∗10^−3/μg protein
- Vpeak (peak initial velocity of the biphasic curve fit) [3]: 2.20 ΔAbs/s∗10^−3/μg protein
- Ki [3, 10]: 3.39 ± 0.5 mM
- Km ([3]; read-out: Km (apparent)): 100 ± 20 µM
- Decrease of glucose-stimulated ECAR (Mia Paca-2 cells; [11]): > 30%
- Decrease of glucose-stimulated ECAR (Panc03.27 cells; [11]): > 30%
- Decrease of glucose-stimulated ECAR (MDA-MB-231 cells; [11]): > 30%
- Vmaz (maximal initial velocity from activation curve fit) [4]: 2.71 ± 0.08 ΔAbs/s∗10^−3/μg protein
- Vpeak (peak initial velocity of the biphasic curve fit) [4]: 1.98 ΔAbs/s∗10^−3/μg protein
- Ki [4, 10]: 2.67 ± 0.2 mM
- Km ([4]; read-out: Km (apparent)): 90 ± 10 µM
- Ki (human recombinant LDHB): 2.88 ± 0.4 mM
- Vmaz (maximal initial velocity from activation curve fit) (human recombinant LDHB; rLDHB, pyruvate 0–30 mM): 1.00 ± 0.05 ΔAbs/s∗10^−3/μg protein
- Vpeak (peak initial velocity of the biphasic curve fit) (human recombinant LDHB; rLDHB, pyruvate 0–30 mM): 0.75 ΔAbs/s∗10^−3/μg protein
- Ki [5]: 5.33 ± 0.49 mM
- Vmaz (maximal initial velocity from activation curve fit) ([5]; rLDHA, pyruvate 0–30 mM): 1.00 ± 0.04 ΔAbs/s∗10^−3/μg protein
- Vpeak (peak initial velocity of the biphasic curve fit) ([5]; rLDHA, pyruvate 0–30 mM): 0.75 ΔAbs/s∗10^−3/μg protein
- Vmaz (maximal initial velocity from activation curve fit) [6]: 0.88 ± 0.03 ΔAbs/s∗10^−3/μg protein
- Vpeak (peak initial velocity of the biphasic curve fit) [6]: 0.66 ΔAbs/s∗10^−3/μg protein
- Ki [6, 10]: 4.26 ± 0.32 mM
- Km ([6]; read-out: Km (apparent)): 110 ± 10 µM
- Decrease of glucose-stimulated ECAR (QGP1 cells; [11]): > 30%
- Vmaz (maximal initial velocity from activation curve fit) [7]: 2.00 ± 0.07 ΔAbs/s∗10^−3/μg protein
- Vpeak (peak initial velocity of the biphasic curve fit) [7]: 1.56 ΔAbs/s∗10^−3/μg protein
- Ki [7, 10]: 2.33 ± 0.21 mM
- Km ([7]; read-out: Km (apparent)): 50 µM
- Ki (bovine heart LDH): 1.75 ± 0.11 mM
- Vmaz (maximal initial velocity from activation curve fit) (bovine heart LDH; [12]): 3.23 ± 0.10 ΔAbs/s∗10^−3/μg protein
- Vpeak (peak initial velocity of the biphasic curve fit) (bovine heart LDH; [12]): 2.08 ΔAbs/s∗10^−3/μg protein
- Vmaz (maximal initial velocity from activation curve fit) [8]: 1.85 ± 0.05 ΔAbs/s∗10^−3/μg protein
- Vpeak (peak initial velocity of the biphasic curve fit) [8]: 1.42 ΔAbs/s∗10^−3/μg protein
- Ki [8, 10]: 3.42 ± 0.25 mM
- Km ([8]; read-out: Km (apparent)): 80 ± 10 µM
- Decrease of glucose-stimulated ECAR (HPNE cells; [11]): less than 10%

From paper PMC8233206 (The Journal of Biological Chemistry, 2021)
